Assay outcomes deposited in PubChem by several laboratories.
This is a sample that favours compounds with a hit; in the whole collection about 3.6% have one here.
NadD inh = NadD (S. aureus) enzyme inhibition | purified NadD enzyme, colorimetric absorbance read-out | inhibition, % at 20 µM | hit rate 0.78% among 360,000; in the data active = inhibition above about 26%
SENP1 inh = SENP1 (human) catalytic domain inhibition. recombinant SENP1 catalytic domain, CyPet-SUMO1-YPet FRET cleavage. inhibition, % at 10 µM. hit rate 0.21% among 360,000;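 active = inhibition at least 30% at 10 µM, raw YFP signal under a set limit, fluorescence ratio 0.5 to 1.5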;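 note: 0% = enzyme with DMSO and 100% = no enzyme wells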
Target sequence (Q9P0U3 419-644 limits assumed): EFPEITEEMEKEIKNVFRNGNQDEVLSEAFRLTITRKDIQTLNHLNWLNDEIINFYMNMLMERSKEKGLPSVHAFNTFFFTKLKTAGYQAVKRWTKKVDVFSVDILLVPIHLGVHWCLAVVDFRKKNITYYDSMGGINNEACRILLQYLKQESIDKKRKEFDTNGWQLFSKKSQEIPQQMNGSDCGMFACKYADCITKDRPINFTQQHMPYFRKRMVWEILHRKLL
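Compound: 10 µM single point, 0.5% DMSO; Test system: hSENP1 catalytic domain, recombinant; Timing: 50 min reaction at room temperature; Technique: FRET, CFP and YFP emission; Control set: no-enzyme wells low, DMSO-plus-enzyme wells high control.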
UCH37 DUB inh = blocks the human deubiquitinase UCH37. purified proteasome/UCH37, Ub-AMC cleavage fluorescence. inhibition, % (test concentration not listed). hit rate 0.33% among 330,000;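 active = mean inhibition over replicate wells above about 20%, limit read from the data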;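 note: 0% = compound-free wells with enzyme and 100% = wells lacking proteasome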
Target sequence (Q9Y5K5 whole entry, looked up): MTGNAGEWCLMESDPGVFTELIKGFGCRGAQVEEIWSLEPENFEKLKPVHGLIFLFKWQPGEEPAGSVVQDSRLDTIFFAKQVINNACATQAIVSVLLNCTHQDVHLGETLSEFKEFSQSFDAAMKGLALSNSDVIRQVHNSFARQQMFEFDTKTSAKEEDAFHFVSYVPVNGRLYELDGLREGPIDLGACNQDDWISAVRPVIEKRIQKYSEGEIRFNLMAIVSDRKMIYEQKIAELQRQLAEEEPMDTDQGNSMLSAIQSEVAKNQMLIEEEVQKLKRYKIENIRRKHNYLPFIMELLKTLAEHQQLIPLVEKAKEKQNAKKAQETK
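System: Proteasome-associated human UCH37 deubiquitinase; Input: 0.15 nM proteasome in added enzyme buffer; Also added: Ub-AMC substrate from 1 µM stock; Incubation: 30 min compound-proteasome preincubation then 25 min substrate reaction, room temperature; Detection: fluorescence, ex 355 nm, em 460 nm; Read-out: % inhibition of Ub-AMC cleavage fluorescence; Benchmarks: no-proteasome and no-compound wells.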
GRIN3A LBD mod = modulates the human NR3A ligand-binding domain; NR3A LBD differential scanning fluorimetry, Tm shift; 0% = protein alone, 100% = glycine-bound protein; AID 1259313; Tm shift relative to glycine control, % at 25 µM; hit rate 2.5% among 340,000;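 active = melting temperature shift of at least 10% of the positive control shift, at one fixed dose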
ATG4B inh = inhibitors of human ATG4B cysteine protease | ATG4B cleavage of LC3-PLA2, NBD-HPC fluorescence, 1 h | inhibition, % at 8.33 µM | hit rate 0.51% among 340,000 | Q9Y4P1; in the data active = inhibition above about 40%
Active calls of the source: *; i = inactive; . = no result shown; ! = a repeat was not active.

SMILES	NadD inh	SENP1 inh	UCH37 DUB inh	GRIN3A LBD mod	ATG4B inh
O=C(Nc1ccc(Cl)cc1Cl)C1=Cc2ccccc2OC1	-6.3	-2.3	2.4	1.5	2.7
O=C1Nc2ccccc2C1=NN=Cc1ccc(O)c(O)c1	.	.	12.6	.	.
CC(=O)Nc1cccc(-c2nc3ccc(NC(C)=O)cc3s2)c1	3.4	-15.7	i	16.1*	-11.9
Cn1cccc1CC(=O)NN=Cc1ccc(Cl)cc1	.	.	7.4	.	.
Cc1cc(=O)oc2cc(OC(=O)c3ccco3)ccc12	3.2	-142.4	i	-1.0	-6.8
Cc1cc(C(=O)NN=Cc2ccc(Cl)c([N+](=O)[O-])c2)c(C)n1-c1ccc(F)cc1	.	.	0.4	.	.
COc1ccc(Nc2ncnc3sc(-c4ccccc4)cc23)cc1OC	1.9	-6.3	-233.4	12.6*	-0.3
CCc1cc(=S)n2c([nH]c3ccccc32)c1C#N	13.0	-34.9	-38.8	7.3	4.0
Fc1ccccc1CNC(=S)Nc1cccc(C(F)(F)F)c1	-4.7	-0.8	2.9	14.0*	33.8
Cc1ccc(/C=C2\SC(=S)N(CCC(=O)NNC(=O)c3ccccc3O)C2=O)cc1	37.7*	3.7	9.8	16.1*	0.0
CSc1sc(C)cc1C=NO	.	.	1.2	.	.
Cc1cc(C)cc(OCC(=O)NN=Cc2ccncc2)c1	.	.	-1.0	.	.
C(=N\Nc1nnnn1-c1ccccc1)/c1ccncc1	1.1	-0.7	.	1.0	25.8
Cc1nc(NC(=O)Nc2ccc(Cl)cc2)sc1C	1.1	-27.8	-0.3	12.1*	14.0
COc1ccccc1C=NNc1ccc([N+](=O)[O-])cn1	-4.0	-23.5	4.3	1.8	-6.7
Cc1ccc(NCC(=O)N/N=C/c2c[nH]c3ccccc23)cc1	7.3	-0.4	.	24.0*	-1.6
N#Cc1c(SCC(=O)Nc2cccc(C(F)(F)F)c2)sc2c(O)cc(=O)[nH]c12	12.7	-17.3	8.9	10.3*	3.2
CC(C)Cn1c(N)c(C(=O)COC(=O)c2ccc(Cl)cc2)c(=O)n(C)c1=O	-4.3	-8.4	2.5	-1.4	-4.5
CCn1c(SCC(=O)NN=C(C)c2ccncc2)nc2ccccc21	.	.	0.5	.	.
COc1ccccc1NC(=O)Nc1ccc(Cl)c(S(=O)(=O)Nc2ccccc2OC)c1	2.8	4.4	0.2	11.3*	-11.9
CN(C)c1cccc2c(C=NO)ccc(N(C)C)c12	.	.	0.0	.	.
COc1ccc(NN=C(N=Nc2nc(C)cc(=O)[nH]2)c2ccccc2)cc1	.	.	0.9	.	.
CC1Cc2cc(S(=O)(=O)N3CCN(c4cccc(Cl)c4)CC3)ccc2N1C(=O)C1CC1 (stereo not drawn)	8.9	-1.3	3.3	10.5*	8.2
O=C(CCCOC(=O)c1ccc(O)cc1O)c1ccc(Br)cc1	-2.5	0.2	3.4	10.1*	-1.9
COc1ccc(NS(=O)(=O)c2cccc(NC(=NS(=O)(=O)c3ccccc3)c3ccc(F)cc3)c2)cc1	.	.	-0.1	.	.
SMILES	NadD inh	SENP1 inh	UCH37 DUB inh	GRIN3A LBD mod	ATG4B inh
O=C(O)Cc1ccc(N=Nc2c(O)c(C(=O)O)cc3ccccc23)cc1	13.0	15.5	19.4	1.1	20.9
C/C(C=NNC(=O)Cn1nnnc1N)=C/c1ccc(C(C)C)cc1	.	.	8.8	.	.
CC(C)c1ccc(C=NNC(=O)CN(c2cccc(Cl)c2Cl)S(C)(=O)=O)cc1	.	.	2.0	.	.
Cc1ccc(OCCSCc2nnc(NC(=O)Nc3cccc(Cl)c3)s2)cc1	5.2	-15.5	-2.4	13.9*	-9.8
CCCCN1CC(COCc2ccccc2)Oc2ccccc2S1(=O)=O (stereo not drawn)	0.4	0.8	0.1	16.8*	-0.2
Cc1c(Cl)cccc1NC(=O)CCN1C(=O)C2CC=CCC2C1=O (stereo not drawn)	-4.4	0.1	1.0	11.1*	-1.7
NS(=O)(=O)c1ccc(N=Nc2c(O)c(C(=O)O)cc3ccccc23)cc1	31.0*	2.9	11.3	1.8	-2.0
CC(=NNc1cc(-c2ccccc2)nc(-c2ccc(Br)cc2)n1)c1cccc(N)c1	.	.	-28.1	.	.
Nc1nonc1-n1nnc(C(=O)N/N=C/c2ccccc2Cl)c1COc1ccc(F)cc1	7.1	0.6	.	22.8*	-22.8
COc1ccc(/C=C2/SC(=S)N(c3ccc(S(=O)(=O)Nc4nccs4)cc3)C2=O)cc1	56.0*	-7.9	8.8	6.9	-1.6
COc1cc(C=NNC(=O)CN(Cc2ccco2)S(=O)(=O)c2ccccc2)ccc1O	.	.	1.5	.	.
COCc1cc(C)nc2sc(C(=O)Nc3ccccc3F)c(N)c12	-5.4	-26.4	-98.4	1.8	-0.5
C/C(=N/Nc1cc(-c2ccccc2)nc(-c2ccccc2)n1)c1ccc(O)cc1	14.2	0.6	.	34.1*	6.9
CC(=O)Nc1ccc2nc(NC(=O)C(Cl)(Cl)Cl)sc2c1	0.3	-0.8	5.0	-8.7	8.1
CC(=O)c1sc2nc(-c3cccs3)ccc2c1N	18.9	-18.0	-46.9	22.4*	-8.9
COc1ccc(S(=O)(=O)N2CCCC2CNC(=O)C(=O)NC2CCCCCC2)cc1 (stereo not drawn)	-3.6	1.7	2.6	16.8*	4.5
N#CC(=C(O)CN1CCN(c2ccccc2F)CC1)c1nc(-c2ccc(Cl)cc2)cs1	11.4	-0.4	1.5	89.6*	1.1
CC(=O)Nc1ccc(NC(=O)c2cc(-c3cc(C)cc(C)c3O)n[nH]2)cc1	-10.6	3.1	0.6	35.4*	-19.1
CC(/C=C1\SC(=S)N(CCC(=O)Nc2ccc(O)cc2)C1=O)=C\c1ccccc1	20.7	-1.8	7.9	14.2*	-1.0
Cc1cc(=O)n2nc(N3CCC(C(=O)NCC(C)c4ccccc4)CC3)sc2n1 (stereo not drawn)	-3.1	-3.3	2.4	10.5*	-7.8
Cc1ccc(-c2csc(NC(=O)CCNC(=O)c3ccc(Cl)cc3)n2)cc1	7.6	0.1	1.2	0.5	-8.2
CCOc1cc(C=NNC(=O)CN2CCOCC2)ccc1OCc1ccccc1	.	.	2.0	.	.
O=c1[nH]c(C2CCN(S(=O)(=O)c3ccc(S(=O)(=O)NC4CC4)cc3)CC2)nc2c1nnn2Cc1ccc(F)cc1	13.8	-0.4	3.9	10.5*	-13.7
CC(C)C[C@H]1CNC(=S)N1CC1CCCN1C[C@H](Cc1ccc(O)cc1)N1C[C@H](Cc2ccccc2)N(CC2CCCCC2)C1=S (stereo partly drawn)	27.9	0.7	.	6.6	.
CC(=O)Nc1ccc(NC(=O)c2ccc(-c3ccc([N+](=O)[O-])cc3)o2)cc1	-11.2	1.5	7.3	12.0*	-3.4
O=C(O)c1ccccc1C=NNC(=O)C1CCCC1	.	.	0.3	.	.
COC(=O)CSc1ccc2nnc(-c3ccc(OC)c(OC)c3)n2n1	0.4	-1.6	4.2	-1.2	-6.5
c1ccc(-c2nc3nc4ccccc4nc3n2Cc2ccco2)cc1	-2.8	-20.7	-12.3	-1.2	15.8
Cc1cccc(N2C(=O)CSC2=NNC(=O)c2cccnc2)c1C	.	.	-1.1	.	.
